According to ChEMBL document CHEMBL3124914, “Cytotoxic clerodane diterpenes from Zuelania guidonia” (J Nat Prod, 2014):

Experiments:
[1] = Cytotoxicity against human CEM/ADR5000 cells assessed as cell viability after 24 hrs by MTT assay; assay type: functional, cell-based; conditions: ADR5000, 24 h
In short: (§1)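 Cells kept at 37 °C, 5% CO2 in RPMI 1640 with 10% heat-inactivated FBS, […] streptomycin, and 100 U/mL penicillin. Seeding per well: 1.2 × 10^4 for MIA-PaCa-2, 4 × 10^4 for CCRF-CEM and CEM-ADR5000, and 2 × 10^5 for PBMCs from healthy donors. Compounds were given in DMSO (0.1% DMSO solvent control) at various concentrations for 24 h. Read-out was MTT, and IC50 was taken by nonlinear regression.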

[2] = Cytotoxicity against human MIAPaCa2 cells assessed as cell viability after 24 hrs by MTT assay; assay type: functional, cell-based; conditions: MIA PaCa-2, 24 h; in short: as §1
CCRF-CEM = experiment: Cytotoxicity against human CCRF-CEM cells assessed as cell viability after 24 hrs by MTT assay; assay type: functional, cell-based; in short: as §1
PBMC = experiment: Cytotoxicity against human PBMC assessed as cell viability after 24 hrs by MTT assay; assay type: cell-based; in short: as §1

SMILES | IC50 [1] | IC50 [2] | IC50 (CCRF-CEM) | IC50 (PBMC)
COc1cccc2c1C(=O)c1c(O)c3c(c(O)c1C2=O)C[C@@](O)(C(=O)CO)C[C@@H]3O[C@H]1C[C@H](N)[C@H](O)[C@H](C)O1 [DOXORUBICIN] | > 10 µM | 4.8 µM | 0.5 µM | > 10 µM
CC(=O)O[C@H]1O[C@@H](OC(C)=O)[C@]23C1=C[C@H](O)C[C@H]2[C@](C)(CCC1=CCOOC1)[C@H](C)C[C@@H]3OC(=O)/C=C/c1ccccc1 (relative stereo) | 7.5 µM | 6.9 µM | 1.9 µM | > 10 µM
C=CC(=C)[C@@H](O)C[C@]1(C)[C@H](C)C[C@H](OC2OC[C@@H](O)[C@H](O)[C@H]2O)[C@@]23C(=C[C@H](OC(=O)CCCCCCCCC)C[C@@H]12)[C@@H](OC(C)=O)O[C@H]3OC(C)=O (relative stereo) | > 10 µM | > 10 µM | 9.1 µM | > 10 µM
C=CC(=C)CC[C@]1(C)[C@H](C)C[C@H](O)[C@@]23C(=C[C@@H](OC(=O)/C=C/c4ccccc4)C[C@@H]12)[C@@H](OC(C)=O)O[C@H]3OC(C)=O (relative stereo) | 4.6 µM | 4.6 µM | 1.6 µM | > 10 µM
C=CC(=C)CC[C@]1(C)[C@H](C)C[C@H](OC(=O)CC(O)CCCCCCCCC)[C@@]23C(=C[C@H](O)C[C@@H]12)[C@@H](OC(C)=O)O[C@H]3OC(C)=O (relative stereo) | 5.7 µM | 7.4 µM | 2.5 µM | > 10 µM
C=CC(=C)[C@H](O)C[C@]1(C)[C@H](C)C[C@H](OC(=O)CC(O)CCCCCCCCC)[C@@]23C(=C[C@H](O)C[C@@H]12)[C@@H](OC(C)=O)O[C@H]3OC(C)=O (relative stereo) | > 10 µM | > 10 µM | 5.5 µM | > 10 µM
CCCCCCCCCC(=O)O[C@H]1C=C2[C@@H](OC(C)=O)O[C@@H](OC(C)=O)[C@]23[C@@H](OC2OC[C@@H](O)[C@H](O)[C@H]2O)C[C@@H](C)[C@@](C)(C[C@@H](O)C2=CCOOC2)[C@@H]3C1 (relative stereo) | > 10 µM | > 10 µM | 8.4 µM | > 10 µM
CC[C@@]1(O)C(=O)OCc2c1cc1n(c2=O)Cc2cc3ccccc3nc2-1 [CAMPTOTHECIN] | 0.3 µM | > 10 µM | 0.08 µM | > 10 µM
C=CC(=C)CC[C@]1(C)[C@H](C)C[C@H](OC(=O)/C=C/c2ccccc2)[C@@]23C(=C[C@H](O)C[C@@H]12)[C@@H](OC(C)=O)O[C@H]3OC(C)=O (relative stereo) | 8.6 µM | > 10 µM | 5.3 µM | > 10 µM
CCCCCCCCCC(=O)O[C@H]1C=C2[C@@H](OC(C)=O)O[C@@H](OC(C)=O)[C@]23[C@@H](OC2OC[C@@H](O)[C@H](O)[C@H]2O)C[C@@H](C)[C@@](C)(C[C@H](O)C2=CCOOC2)[C@@H]3C1 (relative stereo) | > 10 µM | > 10 µM | 8 µM | > 10 µM
C=CC(=C)CC[C@]1(C)[C@H](C)CC[C@@]23C(=CC(=O)C[C@@H]12)[C@@H](OC(C)=O)O[C@H]3OC(C)=O (relative stereo) | > 10 µM | > 10 µM | 9.5 µM | > 10 µM
